ChEMBL document CHEMBL4622843, “Synthesis, state-of-the-art NMR-binding and molecular modeling study of new benzimidazole core derivatives as Pin1 inhibitors: Targeting breast cancer” (Bioorg Med Chem, 2020)
pIC50: −log10 of the molar value. The source made the active and inactive calls. The calls are words filed in the database; no cut-off is given here.

What was measured:
MCF7 [1] = test: Cytotoxicity against human MCF7 cells assessed as reduction in cell viability after 24 hrs by MTT assay; type: functional, cell-based; conditions: MCF7, 24 h
MCF7 [2] = test: Induction of apoptosis in human MCF7 cells assessed as necrotic cells at 10 mg/ml after 24 hrs by AnnexinV-FITC/propidium iodide staining based flow cytometry analysis (reference value: 0.44%); type: functional
MCF7 [3] = test: Cell cycle arrest in human MCF7 cells assessed as accumulation at G2/M phase at 10 mg/ml after 24 hrs by Annexin V-FITC/propidium iodide staining based flow cytometry (reference value: 5.47%); type: functional
MCF7 [4] = test: Cell cycle arrest in human MCF7 cells assessed as accumulation at G0/G1 phase at 10 mg/ml after 24 hrs by Annexin V-FITC/propidium iodide staining based flow cytometry (reference value: 56.38%); type: functional
MCF7 [5] = test: Cell cycle arrest in human MCF7 cells assessed as accumulation at PreG1 phase at 10 mg/ml after 24 hrs by Annexin V-FITC/propidium iodide staining based flow cytometry (reference value: 1.04%); type: functional
MCF7 [6] = test: Induction of apoptosis in human MCF7 cells assessed as early apoptotic cells at 10 mg/ml after 24 hrs by AnnexinV-FITC/propidium iodide staining based flow cytometry analysis (reference value: 0.41%); type: functional
MCF7 [7] = test: Induction of apoptosis in human MCF7 cells assessed as late apoptotic cells at 10 mg/ml after 24 hrs by AnnexinV-FITC/propidium iodide staining based flow cytometry analysis (reference value: 0.19%); type: functional
MCF7 [8] = test: Cell cycle arrest in human MCF7 cells assessed as accumulation at S phase at 10 mg/ml after 24 hrs by Annexin V-FITC/propidium iodide staining based flow cytometry (reference value: 38.15%); type: functional
[9] = target: Peptidyl-prolyl cis-trans isomerase NIMA-interacting 1 (Homo sapiens) (UniProt Q13526); test: Binding affinity to recombinant human 15N-labelled N-terminal 6His-tagged Pin1 expressed in Escherichia coli BL21 (DE3) cells at 1:10 ratio of protein to compound by 2D 15N-1H HSQC NMR spectroscopy
Chain of Peptidyl-prolyl cis-trans isomerase NIMA-interacting 1 (Homo sapiens) (Q13526 whole entry): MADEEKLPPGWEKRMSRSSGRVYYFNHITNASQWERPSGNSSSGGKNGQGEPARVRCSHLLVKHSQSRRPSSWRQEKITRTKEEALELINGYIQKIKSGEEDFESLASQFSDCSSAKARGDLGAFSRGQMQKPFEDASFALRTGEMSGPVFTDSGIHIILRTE
Summary of the method: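 Pin1 and compound at a 1:10 protein:compound ratio, compound partially dissolved in 95% buffer/5% DMSO. A reference HSQC spectrum was recorded with DMSO only and compared with ligand-containing spectra.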

[10] = Solubility of the compound in 95% PBS buffer/5% DMSO; type: physicochemical

CCOc1ccccc1N1CCN(C(=S)SCc2nc3cc(C)c(C)cc3[nH]2)CC1
pIC50 (MCF7 [1]): 5.25
Activity (MCF7 [2]): 2.91%
Activity (MCF7 [3]): 27.86%
Activity (MCF7 [4]): 39.72%
Activity (MCF7 [5]): 27.28%
Activity (MCF7 [6]): 7.36%
Activity (MCF7 [7]): 17.01%
Activity (MCF7 [8]): 32.42%

Cc1cc2nc(CSC(=S)N3CCCCC3)[nH]c2cc1C
pIC50 (MCF7 [1]): 5.02
Activity [9]: Active
solubility [10]: Soluble

CN1CCN(CCCSc2nc3ccccc3[nH]2)CC1
pIC50 (MCF7 [1]): 4.11

Clc1cccc(N2CCN(CCCSc3nc4cc(Cl)ccc4[nH]3)CC2)c1
pIC50 (MCF7 [1]): 4.21

COc1ccc(N2CCN(C(=S)SCc3nc4cc(Cl)c(Cl)cc4[nH]3)CC2)cc1
pIC50 (MCF7 [1]): 4.70

CN1CCN(CCCSc2nc3cc(Cl)ccc3[nH]2)CC1
pIC50 (MCF7 [1]): 4.86

CCOc1ccccc1N1CCN(CCCSc2nc3cc(Cl)ccc3[nH]2)CC1
pIC50 (MCF7 [1]): 4.56

COc1ccc(N2CCN(CCCSc3nc4ccccc4[nH]3)CC2)cc1
pIC50 (MCF7 [1]): 5.16
Activity [9]: Active
solubility [10]: Soluble

c1ccc2[nH]c(SCCCN3CCOCC3)nc2c1
pIC50 (MCF7 [1]): 4.08

CCOc1ccccc1N1CCN(C(=S)SCc2nc3cc(Cl)c(Cl)cc3[nH]2)CC1
pIC50 (MCF7 [1]): 4.79

COc1ccc(N2CCN(C(=S)SCc3nc4cc(C)c(C)cc4[nH]3)CC2)cc1
pIC50 (MCF7 [1]): 4.34

CN1CCN(C(=S)SCc2nc3cc(Cl)c(Cl)cc3[nH]2)CC1
pIC50 (MCF7 [1]): 4.52

COc1ccc(N2CCN(CCCSc3nc4cc(Cl)ccc4[nH]3)CC2)cc1
pIC50 (MCF7 [1]): 4.41

CCOc1ccccc1N1CCN(CCCSc2nc3ccccc3[nH]2)CC1
pIC50 (MCF7 [1]): 4.49

c1ccc2[nH]c(SCCCN3CCNCC3)nc2c1
pIC50 (MCF7 [1]): 4.04

CCN(CC)C(=S)SCc1nc2cc(Cl)c(Cl)cc2[nH]1
pIC50 (MCF7 [1]): 4.90

Clc1cccc(N2CCN(CCCSc3nc4ccccc4[nH]3)CC2)c1
pIC50 (MCF7 [1]): 4.26

ClCCCSc1nc2cc(Cl)ccc2[nH]1
pIC50 (MCF7 [1]): 4.62

S=C(SCc1nc2cc(Cl)c(Cl)cc2[nH]1)N1CCOCC1
pIC50 (MCF7 [1]): 5.24
Activity [9]: Active
solubility [10]: Soluble

S=C(SCc1nc2cc(Cl)c(Cl)cc2[nH]1)N1CCCCC1
pIC50 (MCF7 [1]): 4.37
